This note sets out measurements from ChEMBL document CHEMBL1154427, “Impact of dual infections on chemotherapeutic efficacy in BALB/c mice infected with major genotypes of Trypanosoma cruzi” (2007).

Bounds are passed on as bounds.

What all share (assay type): functional
Assay [1] relates to Trypanosoma cruzi. Put plainly: Antimicrobial activity against Trypanosoma cruzi 1 dually infected in BALB/c mouse assessed as cure rate. The method in brief: (§1)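 Mice counted cured when fresh blood examination, hemoculture, blood PCR, ELISA and FC-ALTA were all negative. Mice negative by parasitology and FC-ALTA but positive by ELISA were counted as dissociated and also cured. Observed cure rate per group = cured animals / total infected treated animals × 100. Each genotype combination was run in replicate batches.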

For assay [2], the system named is Trypanosoma cruzi. Put plainly: Antimicrobial activity against Trypanosoma cruzi genotype 32 infected in BALB/c mouse assessed as cure rate. Put shortly:
as §1

Assay [3] concerns Trypanosoma cruzi. Put plainly: Antimicrobial activity against Trypanosoma cruzi genotype 19 and genotype 32 dually infected in BALB/c mouse assessed as cure rate. The method in brief: as §1
The test system of assay [4] is Trypanosoma cruzi. Put plainly: Antimicrobial activity against Trypanosoma cruzi genotype 19 and genotype 39 dually infected in BALB/c mouse assessed as cure rate. The method in brief: as §1
Assay [5] concerns Trypanosoma cruzi. Put plainly: Antimicrobial activity against Trypanosoma cruzi 2 infected in BALB/c mouse assessed as cure rate. Put shortly:
as §1

The subject of assay [6] is Trypanosoma cruzi. Put plainly: Antimicrobial activity against Trypanosoma cruzi infected in BALB/c mouse assessed as parasitemia remaining in fresh blood. Put shortly:
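Tail-vein blood examined daily by light microscopy for living trypomastigotes up to day 60 after infection.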

Assay [7] has as its system Trypanosoma cruzi. Put plainly: Antimicrobial activity against Trypanosoma cruzi genotype 39 and genotype 32 dually infected in BALB/c mouse assessed as cure rate. The method in brief:
as §1

In assay [8] the test system is Trypanosoma cruzi. Put plainly: Antimicrobial activity against Trypanosoma cruzi genotype 20 and genotype 19 dually infected in BALB/c mouse assessed as cure rate. The method in brief: as §1
The test system of assay [9] is Trypanosoma cruzi. Put plainly: Antimicrobial activity against Trypanosoma cruzi OPS21 cl11 and Trypanosoma cruzi MAS cl11 dually infected in BALB/c mouse assessed as cure rate. Put shortly: as §1
Assay [10] deals with Trypanosoma cruzi. Put plainly: Antimicrobial activity against Trypanosoma cruzi 1 infected in BALB/c mouse assessed as cure rate. Put shortly:
as §1

In assay [11] the test system is Trypanosoma cruzi. Put plainly: Antimicrobial activity against Trypanosoma cruzi infected in BALB/c mouse assessed as parasitemia remaining in hemoculture. Put shortly:
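Orbital sinus blood taken 30 days after treatment was inoculated into 3 ml LIT medium and kept at 28°C. Tubes were checked for parasites at days 30, 60, 90 and 120 of culture.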

Assay [12] concerns Trypanosoma cruzi. Put plainly: Antimicrobial activity against Trypanosoma cruzi infected in BALB/c mouse assessed as parasitemia remaining by PCR method. The method in brief: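 Orbital sinus blood taken 30 days after treatment into 6 M guanidine–0.2 M EDTA (pH 8.0), 1:2, and kept at room temperature. PCR used primers S35/S36 with 3.5 mM MgCl2: 5 min at 94°C, then 35 cycles of 95°C/65°C/72°C for 1 min each, then 10 min final extension. Products were resolved on 6% polyacrylamide with silver staining.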

Assay [13] deals with Trypanosoma cruzi. Put plainly: Antimicrobial activity against Trypanosoma cruzi genotype 19 infected in BALB/c mouse assessed as cure rate. Put shortly: as §1
The subject of assay [14] is Trypanosoma cruzi. Put plainly: Antimicrobial activity against Trypanosoma cruzi and Trypanosoma cruzi 2 dually infected in BALB/c mouse assessed as cure rate. Put shortly:
as §1

Assay [15] concerns Trypanosoma cruzi. Put plainly: Antimicrobial activity against Trypanosoma cruzi 1 and Trypanosoma cruzi dually infected in BALB/c mouse assessed as cure rate. The method in brief: as §1
Assay [16] deals with Trypanosoma cruzi. Put plainly: Antimicrobial activity against Trypanosoma cruzi 1 and Trypanosoma cruzi 2 dually infected in BALB/c mouse assessed as cure rate. The method in brief: as §1
Assay [17] has as its system Trypanosoma cruzi. Put plainly: Antimicrobial activity against Trypanosoma cruzi genotype 39 infected in BALB/c mouse assessed as cure rate. Put shortly: as §1
In assay [18] the test system is Trypanosoma cruzi. Put plainly: Antimicrobial activity against Trypanosoma cruzi infected in BALB/c mouse assessed as parasitemia remaining by ELISA. The method in brief: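 Conventional ELISA on sera taken 2 and 3 months after treatment and stored at –20°C. Sera were tested at 1:80 in PBS against an alkaline-extract antigen of Y strain parasites grown to exponential phase in LIT medium. Bound antibody was detected with peroxidase anti-mouse IgG and read at 490 nm. Per-plate cutoff = mean of 10 negative sera + 2 SD.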
(ELISA stands for enzyme-linked immunosorbent assay.)

The test system of assay [19] is Trypanosoma cruzi. Put plainly: Antimicrobial activity against Trypanosoma cruzi genotype 20 infected in BALB/c mouse assessed as cure rate. Put shortly:
as §1

The subject of assay [20] is Trypanosoma cruzi. Put plainly: Antimicrobial activity against Trypanosoma cruzi Bug2148 cl1 and Trypanosoma cruzi MAS cl11 dually infected in BALB/c mouse assessed as cure rate. The method in brief: as §1
Assay [21] relates to Trypanosoma cruzi. Put plainly: Antimicrobial activity against Trypanosoma cruzi infected in BALB/c mouse assessed as parasitemia remaining by FC-ALTA. Put shortly: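 Flow cytometric detection of antibodies to live trypomastigotes, microplate format, on sera taken 3 months after treatment and diluted 1:1,500. IgG was detected with FITC-labelled goat anti-mouse IgG. Read-out was percentage of positive fluorescent parasites, relative to a conjugate-only control; >20% was scored positive. Positive and negative controls ran in each batch.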

Assay [22] concerns Trypanosoma cruzi. Put plainly: Antimicrobial activity against Trypanosoma cruzi infected in BALB/c mouse assessed as cure rate. Put shortly:
as §1

For `O=C(Cn1ccnc1[N+](=O)[O-])NCc1ccccc1` [BENZNIDAZOLE], the Activity is given as less than 33% in the assay with Trypanosoma cruzi [1]; 70% with Trypanosoma cruzi [2]; 22.7% in the assay with Trypanosoma cruzi [3]; 25.9% in the assay with Trypanosoma cruzi [4]; 70% with Trypanosoma cruzi [5]; 19.8% in the assay on Trypanosoma cruzi [6]. Also, the Activity in the assay on Trypanosoma cruzi [7] is reported as 59.1%; in the assay on Trypanosoma cruzi [8], 0%; with Trypanosoma cruzi [9], 14.3%; in the assay on Trypanosoma cruzi [10], 35.4%; in the assay with Trypanosoma cruzi [11], 79.3%; in the assay with Trypanosoma cruzi [12], 93%. The Activity in the assay with Trypanosoma cruzi [13] was found to be 70%; with Trypanosoma cruzi [14], 59.1%; in the assay with Trypanosoma cruzi [15], 24%; with Trypanosoma cruzi [16], 17.4%; in the assay on Trypanosoma cruzi [17], 50%; with Trypanosoma cruzi [18], 96.4%. The Activity in the assay on Trypanosoma cruzi [19] is 0%; in the assay on Trypanosoma cruzi [20], 83.3%; in the assay with Trypanosoma cruzi [21] it was 99%; in the assay on Trypanosoma cruzi [22], 54.4%.
